The source of these data is ChEMBL document CHEMBL1146062, “Synthesis of 3-benzyl-2-substituted quinoxalines as novel monoamine oxidase A inhibitors” (Bioorg Med Chem Lett, 2006).

In general, IC50 refers to the point on the concentration scale where inhibition reaches its midpoint. A high value points to weaker potency in that assay. One may read the inhibition as the percentage by which the read-out fell short of the control. Read a high inhibition as a strong effect.

The first data set deals with Mus musculus. The data set is described as follows: Toxicity in mouse upto 125 mg/kg administered by parenteral route. The class given is organism-based. Also on record: dose 125 mg/kg. The following applies: in vivo.
Turning to `Clc1cc2nc(Cc3ccccc3)c(NCCN3CCOCC3)nc2cc1Cl`, the Activity result is listed as “Non-toxic”.
The same measure, in the same setting: the entry for `OCCNc1nc2ccccc2nc1Cc1ccccc1` is “Non-toxic”; for `CNCCNc1nc2ccccc2nc1Cc1ccccc1` it is “Non-toxic”; for `c1ccc(Cc2nc3ccccc3nc2NCCN2CCOCC2)cc1` it is “Non-toxic”.
In the case of `Clc1ccc(Cc2nc3ccccc3nc2NCCN2CCOCC2)cc1`, the Activity result is “Non-toxic”.
In the case of `NNc1nc2ccccc2nc1Cc1ccccc1`, the Activity entry is given as “Non-toxic”.
For `NNc1nc2ccccc2nc1Cc1ccc(Cl)cc1`, the Activity result is listed as “Non-toxic”.
On the same count and under the same terms, the entry for `NNc1nc2cc(Cl)c(Cl)cc2nc1Cc1ccccc1` is “Non-toxic”.

The test system of the next data set is Mus musculus. Kind of data set: Toxicity in mouse upto 250 mg/kg, po. The class given is organism-based. Also on record: dose 250 mg/kg, route oral. The following applies: in vivo. In short, it runs like this: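 Acute oral toxicity was assessed in male mice. Tolerability and mortality were recorded at doses up to […].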
As for `Clc1cc2nc(Cc3ccccc3)c(NCCN3CCOCC3)nc2cc1Cl`, the Activity entry is listed as “Non-toxic”.
Still for that read-out and setting: the same measure for `OCCNc1nc2ccccc2nc1Cc1ccccc1`: “Non-toxic”; for `CNCCNc1nc2ccccc2nc1Cc1ccccc1`: “Non-toxic”.
On the same count and under the same terms, the entry for `c1ccc(Cc2nc3ccccc3nc2NCCN2CCOCC2)cc1` is “Non-toxic”; for `Clc1ccc(Cc2nc3ccccc3nc2NCCN2CCOCC2)cc1` it is “Non-toxic”.
The same measure, in the same setting: the same measure for `NNc1nc2ccccc2nc1Cc1ccccc1`: “Non-toxic”; for `NNc1nc2ccccc2nc1Cc1ccc(Cl)cc1`: “Non-toxic”; for `NNc1nc2cc(Cl)c(Cl)cc2nc1Cc1ccccc1`: “Non-toxic”.

The target of the next data set is T1, Amine oxidase [flavin-containing] A (Rattus norvegicus, UniProt P21396).
T1 sequence (P21396 whole entry): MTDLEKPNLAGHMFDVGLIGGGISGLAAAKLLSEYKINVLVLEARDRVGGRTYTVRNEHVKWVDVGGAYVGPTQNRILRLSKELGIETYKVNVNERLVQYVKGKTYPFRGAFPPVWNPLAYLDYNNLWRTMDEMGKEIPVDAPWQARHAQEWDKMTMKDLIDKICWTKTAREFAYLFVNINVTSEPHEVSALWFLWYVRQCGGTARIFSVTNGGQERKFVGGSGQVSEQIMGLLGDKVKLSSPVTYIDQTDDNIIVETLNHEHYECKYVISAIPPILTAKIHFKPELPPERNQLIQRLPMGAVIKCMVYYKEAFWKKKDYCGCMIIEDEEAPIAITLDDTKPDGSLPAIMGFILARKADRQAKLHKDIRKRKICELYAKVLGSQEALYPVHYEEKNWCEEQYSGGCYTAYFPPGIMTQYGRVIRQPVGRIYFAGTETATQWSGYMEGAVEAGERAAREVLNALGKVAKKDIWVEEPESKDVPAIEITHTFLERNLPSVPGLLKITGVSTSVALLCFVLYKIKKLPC
Kind of data set: Inhibition of rat liver mitochondria MAOA.
Conditions: not given
Put shortly:
(§1)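 MAO-A activity was measured in rat liver mitochondria with serotonin (5HT) as substrate. Test compounds were used at a final concentration of 1 × 10^-4 M, and inhibition was determined.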
Take `Clc1cc2nc(Cc3ccccc3)c(NCCN3CCOCC3)nc2cc1Cl`: the 50% inhibitory concentration (IC50) came to 0.073 µM.
The same measure, in the same setting: the figure for `OCCNc1nc2ccccc2nc1Cc1ccccc1` is 0.0037 µM.
As for `CNCCNc1nc2ccccc2nc1Cc1ccccc1`, 0.092 µM corresponded to half-maximal inhibition (IC50).
On the same count and under the same terms, the figure for `c1ccc(Cc2nc3ccccc3nc2NCCN2CCOCC2)cc1` is 0.0013 µM; for `Clc1ccc(Cc2nc3ccccc3nc2NCCN2CCOCC2)cc1` it is 0.0017 µM; for `NNc1nc2ccccc2nc1Cc1ccccc1` it is 0.0088 µM.
The same measure, in the same setting: the same measure for `NNc1nc2ccccc2nc1Cc1ccc(Cl)cc1`: 0.0021 µM; for `NNc1nc2cc(Cl)c(Cl)cc2nc1Cc1ccccc1`: 0.0076 µM.

For another data set, the target named is T2, Amine oxidase [flavin-containing] B (Rattus norvegicus, UniProt P19643).
T2 sequence (P19643 whole entry): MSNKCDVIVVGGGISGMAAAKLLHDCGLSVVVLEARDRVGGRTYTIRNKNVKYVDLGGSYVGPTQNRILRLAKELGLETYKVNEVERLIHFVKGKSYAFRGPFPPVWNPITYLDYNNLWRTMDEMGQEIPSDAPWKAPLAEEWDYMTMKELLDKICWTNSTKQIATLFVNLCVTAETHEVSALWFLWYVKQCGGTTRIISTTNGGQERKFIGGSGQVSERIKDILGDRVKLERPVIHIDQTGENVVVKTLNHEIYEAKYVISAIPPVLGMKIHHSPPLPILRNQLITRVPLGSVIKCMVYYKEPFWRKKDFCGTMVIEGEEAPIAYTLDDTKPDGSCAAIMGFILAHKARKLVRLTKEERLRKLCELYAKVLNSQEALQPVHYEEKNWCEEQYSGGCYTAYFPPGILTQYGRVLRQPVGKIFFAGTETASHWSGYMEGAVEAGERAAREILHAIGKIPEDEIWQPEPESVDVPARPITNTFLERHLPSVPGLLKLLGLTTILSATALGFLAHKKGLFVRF
The data set is described as follows: Inhibition of rat liver mitochondria MAOB.
Conditions: not given
Take `Clc1cc2nc(Cc3ccccc3)c(NCCN3CCOCC3)nc2cc1Cl`: the IC50 is 960 µM.
The same measure, in the same setting: the same measure for `OCCNc1nc2ccccc2nc1Cc1ccccc1`: 86 µM; for `CNCCNc1nc2ccccc2nc1Cc1ccccc1`: 790 µM.
On the same count and under the same terms, the figure for `c1ccc(Cc2nc3ccccc3nc2NCCN2CCOCC2)cc1` is 840 µM; for `Clc1ccc(Cc2nc3ccccc3nc2NCCN2CCOCC2)cc1` it is 360 µM; for `NNc1nc2ccccc2nc1Cc1ccccc1` it is 840 µM.
Still for that read-out and setting: the figure for `NNc1nc2ccccc2nc1Cc1ccc(Cl)cc1` is 570 µM; for `NNc1nc2cc(Cl)c(Cl)cc2nc1Cc1ccccc1` it is 74 µM.

Another data set has as its target T1, Amine oxidase [flavin-containing] A. Kind of data set: Inhibition of rat liver mitochondria MAOA at 100 uM.
Conditions: not given
In short, it runs like this:
as §1
`Clc1cc2nc(Cc3ccccc3)c(NCCN3CCOCC3)nc2cc1Cl` had an inhibition at 100 µM of 40%.
Still for that read-out and setting: the figure for `OCCNc1nc2ccccc2nc1Cc1ccccc1` is 46%; for `CNCCNc1nc2ccccc2nc1Cc1ccccc1` it is 40.9%; for `c1ccc(Cc2nc3ccccc3nc2NCCN2CCOCC2)cc1` it is 46.1%.
On to `Clc1ccc(Cc2nc3ccccc3nc2NCCN2CCOCC2)cc1`, for which the inhibition at 100 µM amounted to 50.5%.
Same read-out and setting: the figure for `NNc1nc2ccccc2nc1Cc1ccccc1` is 54.1%; for `NNc1nc2ccccc2nc1Cc1ccc(Cl)cc1` it is 49.5%; for `NNc1nc2cc(Cl)c(Cl)cc2nc1Cc1ccccc1` it is 42%.
